Data taken from the EternaBench riboswitch data.

Tested on: MS2 coat protein
Assay: apparent Kd, MS2 coat protein; higher = weaker binding; RNA-MaP array; FMN 200 µM where present
Outline: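 Stalled E. coli RNA polymerase transcribed each design on Illumina sequencing-chip clusters. The clusters were titrated with SNAP-549-labelled MS2 coat protein, starting at 0.7 or 1.5 nM and doubling up to 3 µM, first without ligand and then with constant ligand, in 100 mM Tris-HCl pH 7.5, 80 mM KCl, 4 mM MgCl2, BSA, DTT, yeast tRNA and Tween-20. Green signal was normalised to red-channel RNA signal and to the control-cluster median Fmax. The apparent Kd is the median of filtered binding-curve fits made for each cluster.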

[1] = designed as: ON switch for flavin mononucleotide, no ligand
[2] = ligand present: flavin mononucleotide, designed as: ON switch for flavin mononucleotide
[3] = designed as: OFF switch for flavin mononucleotide, no ligand
[4] = ligand present: flavin mononucleotide, designed as: OFF switch for flavin mononucleotide

Sequence | apparent Kd [1] [nM] | apparent Kd [2] [nM] | apparent Kd [3] [nM] | apparent Kd [4] [nM]
GCAACGCCUGACAUGAGGAUCACCCAUGUUAGAUUGUUAUGUCAGGAUAUUGUCGCGAAAUGUGAUGAGAAGGGAUAUGUUGCU | 480 | 48.8 |  | 
GCCGAGUGAGGAUAUACAUGAGGAUCACCCAUGUAAACACGAAAGCAAGUGUCCCUCAGUAGAAGGCGCCUGGA |  |  | 14.2 | 16.6
UGUAACCGAGGAUAUACAUGAGGAUCACCCAUGUAAUGUAGUAUAGUGUGUGUGAGGUGUAGAAGGUGGGAUGU |  |  | 93.4 | 97.2
UUCAACGAUGAAGGAUAUCUAUAAACAUGAGGACAUGAGGAUCACCCAUGUUGAUCACCCAUGUAGGAGAAGGUCAACAUGAGG | 220 | 68.2 |  | 
CUCAUGAGAGGAUAUACAUGAGGAUCACCCAUGUGGUUAUCUCCUCGGGCUCCAUUACGUAGAAGGCUCAUUUG |  |  | 33.9 | 90.6
CAAACCAGAGGAUAUGCGCAUAGAUCAGACUUUGUUUCUGAACAUGAGGAUCACCCAUGUAGAAGGCUGUAAAC |  |  | 25.5 | 24.4
CAGUACUGAGGAUAUACAUGAGGAUCACCCAUGUGUCCUAGCUAGGAUACUAGCAUUAGUAGAAGGCAGUACUG |  |  | 18 | 213
AUACAUGAGGAUCACCCAUGUUACUGGGUCUUAAUAGAUCGUAGAAGGAUGUUAUUAUUAAUUUCAUAGGAUAUACUAUUUAGU |  |  | 48.3 | 32.9
UAGUUGCUAGGAUAUACUUGGGCAACUACUGAACCUAUAUAACAUGAGGAUCACCCAUGUAGAAGGAGCAUAUA |  |  | 23.1 | 19.1
AAACAAGGAUCAGGAUAUGUGAAAGUAGACCGACAUGAGGAUCACCCAUGUACGACAAGACUCGUACAGAAGGGAUGCACAUGA | 73.3 | 165 |  | 
UUUUUAUAUGAAGGAUAUACUUAACAUGAGGAUCACCCAUGUGGUGUUGUGAGUGAGUGAGUUUAGUAGAAGGUCAAUUCUUUU |  |  | 236 | 205
CAGCACGGAAACAAAGUCUUCGGACAUGAGGAUCACCCAUGUAAGGAUAUGCCUACUAAAAGUAGGCAGAAGGUACGCGUGCUG |  |  | 18.9 | 50.9
UAAGCGAUACAGAAGGGAAACAUGAGGAUCAGCCGCGACAUGAGGAUCACCCAUGUUUACUUAUUUCAGGAUAUGUACAGUAGC | 612 | 272 |  | 
UUUUAACAUGAGGAUCACCCAUGUGAGGAUAUCGAAAUUUAUAUUUAUAUUAAUAAUUCGAGAAGGCACAUUUU |  |  | 172 | 165
AAAAGACAUGAGGAUCACCCAUGUCAAGACAUAGGAGGAUAUGUCUGGAAAAAAGACUGGACAGAAGGCCUUUGUC | 19.9 | 17.4 |  | 
CGCUACAUGAGGAUCACCCAUGUACUUACUUGCACGUGAACGAGAAGGCCACAGCAACACAGCGUGGAGGAUAUCGUGGUGCCU | 10.8 | 9.35 |  | 
CAGCGAUAGCUGAACAAUCUAUCUGAGGAUAUUCAUAUAAAACAUGAGGAUCACCCAUGUAAUUGGGAGAAGGCAGAUAGAUUG | 22.4 | 6.11 |  | 
GUCAUCUCGUGAGGAUAUACAACACUGCUUCGGCAGUGUAUUAAGAUCACAUGAGGAUCACCCAUGUAGAAGGCACGAGCUGAU |  |  | 15 | 214
CCCUACGUUUCGUAGCAGUGUCAUCGAGAAGGCCCUGACAUGAGGAUCACCCAUGUUGUUACAUGGGAGGAUAUCGAUGAUGGG | 23 | 6.1 |  | 
AAAUGACAUGAGGAUCACCCAUGUCCACCAAAUGGAGGAUAUUGGACGGCAAAACGUUGUUAAGAAGGCCGAAAUU | 27.6 | 22.3 |  | 
ACAUGAGACUAAGGAUAUGAUGUACCUAUAUGUGACAUGAGGAUCACCCAUGUGGUAAGUAUGACUCAGAAGGUAGAGAUAUGU | 222 | 77.3 |  | 
GAGUGGAGGAAAGGAUAUACAAUGAUAAUCACAGUAGAAGGUUCUAACAUGAGGAUCACCCAUGUAGGACUAUACCAGAGAGGG | 13.1 | 12.5 |  | 
AGUCAUUUACAGAAGGGUAGUUGGGUUAUACAUGAGGAUCACCCAUGUUUUACAGGAUAUGUGUUUUGUUACUAUUAAAGUUCA |  |  | 65.7 | 120
UGUGUGAGACAGGAUAUGCCGGUUGAAUUGCUGGUAGAAGGGUCUACAUGAGGAUCACCCAUGUGGCCGGUUGG |  |  | 18.7 | 25.5
UUAGUUACGGGAGGAUAUGUCACCCUGGGUCACAUGAGGAUCACCCAUGUGACAGAAGGCCCAAUUAUGGUGCCCAGGGCGCCU |  |  | 5.84 | 22.8
CUUUUGUGAGGAUAUCAGUUGUAAAUAAAUAAAAUUACUACUGAGAAGGCACAUGAGGAUCACCCAUGUUCCUC |  |  | 38.1 | 198
AAUAGGCUCGCGCAGGAUAUGGAUCAUUCCACAUGAGGAUCACCCAUGUUAAGGAGCCUUUGCAUCCAGAAGGGUGUUGGUCUUU | 97.2 | 17.9 |  | 
CCUAGUGUGCAGAAGGAGAGUUAACUGCCCGUCGAUGGACUGCACAGAGCUCUAGGAUAUGCACAUGAGGAUCACCCAUGUGCU |  |  | 6.53 | 7.76
